ChEMBL document CHEMBL1132122, “Synthesis and antimalarial activity of 11 dispiro-1,2,4,5-tetraoxane analogues of WR 148999. 7,8,15,16-Tetraoxadispiro[5.2.5.2]hexadecanes substituted at the 1 and 10 positions with unsaturated and polar functional groups” (J Med Chem, 1999)

Key:
Mus musculus [1] = assay: In vivo evaluation for antimalarial activity against Plasmodium berghei in percentage when administered orally in mice (Mus musculus); format: functional; set-up: concentration or dose not given beside the values
Outline: (§1)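 Moro SPF mice infected with P. berghei ANKA, three per group. A single 100 mg/kg dose in 3% ethanol/7% Tween 80 (solution or suspension) was given on day 1 post-infection, po or sc. Activity is percent reduction of parasitemia on day 3 post-infection versus untreated controls.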

Mus musculus [2] = assay: In vivo evaluation for antimalarial activity against Plasmodium berghei in percentage when administered subcutaneously in mice (Mus musculus); format: functional; set-up: concentration or dose not given beside the values; outline: as §1
Mus musculus [3] = assay: In vivo evaluation for antimalarial activity against Plasmodium berghei in terms of survival days when administered orally in mice (Mus musculus); format: functional
Outline: (§2)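 P. berghei ANKA infection in Moro SPF mice, groups of three. Treatment was one 100 mg/kg dose on day 1 post-infection, dissolved or suspended in 3% ethanol plus 7% Tween 80, given orally or subcutaneously. Read-out is mean survival time in days, compared with an untreated control group.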

Mus musculus [4] = assay: In vivo evaluation for antimalarial activity against Plasmodium berghei in terms of survival days when administered subcutaneously in mice (Mus musculus); format: functional; outline: as §2
Plasmodium falciparum [5] = assay: In vitro antimalarial activity against chloroquine-resistant Plasmodium falciparum K1; format: functional, organism-based
Outline: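 Tritiated hypoxanthine uptake assay (modified Desjardins method) on P. falciparum asexual cultures, run on chloroquine-resistant K1 and drug-sensitive NF54 strains.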

Plasmodium falciparum [6] = assay: In vitro antimalarial activity against drug-sensitive Plasmodium falciparum NF54

Row | SMILES | Activity (Mus musculus [1]) | Activity (Mus musculus [2]) | Survival (Mus musculus [3]) | Survival (Mus musculus [4]) | IC50 (Plasmodium falciparum [5]) | IC50 (Plasmodium falciparum [6])
1 | C[C@@H]1CCCCC12OOC1(CCCC[C@@H]1C)OO2 (some centres not stated) [WR-148999] | 99.7% | 100% | 7.7 days | 27.7 days | 28 nM | 39 nM
2 | O=C(O)CC[C@H]1CCCCC12OOC1(CCCC[C@H]1CCC(=O)O)OO2 (some centres not stated) |  |  |  |  | > 200 nM | > 200 nM
3 | c1ccc(C[C@H]2CCCCC23OOC2(CCCC[C@H]2Cc2ccccc2)OO3)cc1 (some centres not stated) |  |  |  |  | > 200 nM | > 200 nM
4 | OC[C@@H]1CCCCC12OOC1(CCCC[C@@H]1CO)OO2 (some centres not stated) |  |  |  |  | > 200 nM | > 200 nM
5 | c1ccc(COC[C@H]2CCCCC23OOC2(CCCC[C@H]2COCc2ccccc2)OO3)cc1 (some centres not stated) | 0% | 0% |  |  | 18 nM | 26 nM
6 | C#CC[C@@H]1CCCCC12OOC1(CCCC[C@@H]1CC#C)OO2 (some centres not stated) | 0% | 9% |  |  | 13 nM | 13 nM
7 | COC[C@H]1CCCCC12OOC1(CCCC[C@H]1COC)OO2 (some centres not stated) | 18% | 100% |  | 24.7 days | 15 nM | 16 nM
8 | CCOC(=O)CC[C@H]1CCCCC12OOC1(CCCC[C@H]1CCC(=O)OCC)OO2 (some centres not stated) | 0% | 0% |  |  | 14 nM | 16 nM
9 | C[C@@H]1CC[C@H]2[C@@H](C)C(=O)O[C@@H]3O[C@@]4(C)CC[C@@H]1[C@]32OO4 [ARTEMISININ] | 98% | 100% | 7.3 days | 14 days |  | 12 nM
10 | CCOC(=O)C[C@H]1CCCCC12OOC1(CCCC[C@H]1CC(=O)OCC)OO2 (some centres not stated) | 0% | 0% |  |  | 6.2 nM | 6.5 nM
11 | O=C(O)C[C@H]1CCCCC12OOC1(CCCC[C@H]1CC(=O)O)OO2 (some centres not stated) |  |  |  |  | > 200 nM | > 200 nM
12 | O=C(OC[C@H]1CCCCC12OOC1(CCCC[C@H]1COC(=O)c1ccccc1)OO2)c1ccccc1 (some centres not stated) |  |  |  |  | > 200 nM | > 200 nM
13 | C=CC[C@@H]1CCCCC12OOC1(CCCC[C@@H]1CC=C)OO2 (some centres not stated) | 93% | 15% | 7 days |  | 19 nM | 23 nM
